Rows were chosen to be rich in hits. Some 2.3% of all compounds tested hit in one or more screens of this group.
ABCB1 inh: ABCB1 efflux pump inhibitors, primary screen, cell-based, multiplex, flow cytometry, ABCG2 counter-screen; ATP-dependent translocase ABCB1 (Homo sapiens), P08183; CCRF-Adr cells, JC-1 efflux; inhibition, % at 6.6 µM; 190,000 tested, 0.067% active; in the data active = inhibition above about 40%;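 note: 0% = vehicle and 100% = reference inhibitor; higher value means more JC-1 retained so stronger ABCB1 efflux block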
ABCG2 block: ABCG2 efflux pump inhibitors, primary screen, multiplex with ABCB1, IgMXP3 cells, flow cytometry; Broad substrate specificity ATP-binding cassette transporter ABCG2 (Homo sapiens), Q9UNQ0; JC-1 efflux; inhibition, % at 6.6 µM; 190,000 tested, 0.1% active;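 active = inhibition above 80%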;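 note: 0% = DMSO and 100% = nicardipine control wells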
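Incubation: cells with compound and JC-1, 10 min at 25 °C, rotating, no wash / Test system: IgMXP3 (ABCG2) plus far-red-tagged CCRF-Adr (ABCB1) cells / Compound dosing: one concentration, 6.6 µM final / Also added: JC-1 fluorescent substrate / Evaluation: efflux inhibition in percent versus controls / Detection: flow cytometry, 530 nm JC-1 signal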
MEKK3 PB1 HTS: modulators of MEKK3-MEK5 PB1 binding, primary screen, biochemical, wildtype MEKK3, multiplex bead flow cytometry, Alexa488-MEK5 | Mitogen-activated protein kinase kinase kinase 3 (Homo sapiens), Q99759 | bead-based flow cytometry, Alexa488-MEK5 binding to MEKK3; actives lie on both sides; 0 = blocked by unlabeled MEK5, 100 = vehicle | binding response (% of control), % at 10 µM | 290,000 tested, 1.4% active;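 active = binding response more than 3 SD above or below the average of its plate-row segment, actives on both sides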;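 note: Alexa488 bead fluorescence after subtracting the streptavidin-only scavenger bead signal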
Target sequence (Q99759 whole entry, looked up): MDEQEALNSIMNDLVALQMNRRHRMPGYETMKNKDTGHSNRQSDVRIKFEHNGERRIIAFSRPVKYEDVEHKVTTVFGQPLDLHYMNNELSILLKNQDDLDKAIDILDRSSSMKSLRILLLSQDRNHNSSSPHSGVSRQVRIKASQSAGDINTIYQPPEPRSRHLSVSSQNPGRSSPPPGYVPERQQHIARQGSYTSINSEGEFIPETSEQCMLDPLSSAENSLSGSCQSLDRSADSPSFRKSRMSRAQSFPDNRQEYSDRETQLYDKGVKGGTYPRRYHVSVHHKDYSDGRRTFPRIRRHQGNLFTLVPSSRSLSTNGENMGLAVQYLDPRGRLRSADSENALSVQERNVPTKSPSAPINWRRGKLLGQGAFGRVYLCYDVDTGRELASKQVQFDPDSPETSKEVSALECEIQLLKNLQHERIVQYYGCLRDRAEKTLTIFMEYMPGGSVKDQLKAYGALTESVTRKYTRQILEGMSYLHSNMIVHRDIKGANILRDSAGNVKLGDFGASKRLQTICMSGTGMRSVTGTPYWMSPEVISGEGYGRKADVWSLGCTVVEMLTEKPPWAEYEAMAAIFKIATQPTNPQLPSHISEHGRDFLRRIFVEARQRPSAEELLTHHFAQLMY
MEKK2 mut-MEK5: MEK5 binding signal on mutant MEKK2 PB1, primary screen, biochemical, multiplex bead flow cytometry, Alexa488-MEK5 | Alexa488-MEK5 binding to MEKK2 mutant | percent response, % at 10 µM | 290,000 tested, 0.35% active; in the data active = percent response above about 24%, passing the limit was not always enough
MEKK2 WT-MEK5: modulators of MEK5 binding to wildtype MEKK2, primary screen, biochemical, multiplex bead flow cytometry, Alexa488-MEK5. Alexa488-MEK5 binding to MEKK2 WT; actives lie on both sides. AID 1531, 2009. Mitogen-activated protein kinase kinase kinase 2 (Homo sapiens), Q9Y2U5. binding response (% of control), % at 10 µM. 290,000 tested, 1.1% active; in the data active = binding response below about 67% or above about 130%
ABCB1 single pt: ABCB1 efflux pump inhibitors, confirmation, cell-based, single point, ABCG2 counter-screen; inhibition, % at 6.6 µM; shares compounds with ABCG2 block; CCRF-Adr cells, JC-1 efflux, flow cytometry; AID 1451, 2008; 270 tested, 7% active;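 active = inhibition of pump activity above 50%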;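 note: 0% = DMSO and 100% = nicardipine full pump inhibition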
ABCG2 single pt: ABCG2 efflux pump inhibitors, confirmation, single point, IgMXP3 cells, ABCB1 counter-screen paired. inhibition, % at 6.6 µM. shares compounds with ABCG2 block. JC-1 efflux, flow cytometry. 270 tested, 6% active;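 active = inhibition above 50%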;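 note: 0% = DMSO wells and 100% = nicardipine pump inhibitor wells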
IgMXP3 fluor: compound autofluorescence in ABCG2-expressing IgMXP3 cells, confirmation, artefact control for ABC transporter inhibitor project, cell-based, 488/530 nm, flow cytometry; fluorescence at 6.6 µM; compound autofluorescence 488/530 nm; hits give high values; AID 1480, 2009; 270 tested, 30% active; shares compounds with ABCG2 block;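 active = fluorescence in ABCG2-expressing cells above the plate's control-well mean plus 3 SD, cut at about 15 in these data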;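 note: median cell fluorescence with compound minus that of DMSO-treated control cells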
CCRF-Adr fluor: compound autofluorescence in ABCB1-expressing CCRF-Adr cells, confirmation, artefact control for ABC transporter inhibitor project, cell-based, 488/530 nm, flow cytometry; fluorescence at 6.6 µM; shares compounds with ABCG2 block; 270 tested, 30% active; compound autofluorescence 488/530 nm; hits give high values;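 active = fluorescence beyond the plate control mean plus 3 SD, with a fluorescence-to-maximum score over 2, cut at about 25 in these data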
MEKK2wt confirm: modulators of MEK5 binding to wildtype MEKK2, confirmation, biochemical, single concentration, multiplex bead flow cytometry. 5,900 tested, 2.4% active. binding response (% of control), % at 10 µM. Alexa488-MEK5 binding to MEKK2 WT; actives lie on both sides. shares compounds with MEKK3 PB1 HTS; in the data active = binding response below about 16% or above about 210%; inactive = in between
MEKK2mut-MEK5: mutant MEKK2 PB1-MEK5 binding signal retest – biochemical, single concentration, multiplex bead flow cytometry, confirmation; shares compounds with MEKK3 PB1 HTS; Alexa488-MEK5 binding to MEKK2 mutant; percent response, % at 10 µM; 5,900 tested, 2% active; in the data active = percent response mostly above about 71%, no sharp cut-off; inactive = mostly below about 38%;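 note: higher means compound restores mutant binding toward wildtype level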
MEKK3 confirm: MEKK3 wild-type PB1 binding to MEK5, inhibitors, confirmation, biochemical, bead multiplex flow cytometry, single concentration, wildtype; shares compounds with MEKK3 PB1 HTS; Alexa488-MEK5 binding to MEKK3; hits give low values; binding response (% of control), % at 10 µM; 5,900 tested, 1.8% active;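 active = binding response below 72% of control, or above a set upper limit, though filed actives all read lower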;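 note: 100% = DMSO only wells and 0% = binding blocked by excess unlabeled MEK5; lower values mean stronger disruption of MEK5 binding to MEKK3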
* hit, by the source's call; x = not tested or not shown; + = active, no number; [ ] = dose if it differs, or a comment.

SMILES | ABCB1 inh | ABCG2 block | MEKK3 PB1 HTS | MEKK2 mut-MEK5 | MEKK2 WT-MEK5 | ABCB1 single pt | ABCG2 single pt | IgMXP3 fluor | CCRF-Adr fluor | others
CCCCc1nnc(NC(=O)C2CC(=O)N(c3ccc4c(c3)OCCO4)C2)s1 (configuration not stated) | -0.4 | 21.6 | 97.0 | 19.0 | 115.0 | x | x | x | x
CCN1/C(=C/c2ccc3ccccc3[n+]2CC)C=Cc2ccccc21 | 0.8 | 8.8 | 101.0 | 19.0 | 109.0 | x | x | x | x
CCN1CCc2nc(NC(=O)c3ccc4c(c3)OCCO4)sc2C1 | -0.2 | 0.0 | 100.0 | 10.0 | 119.0 | x | x | x | x
O=C(CSc1nnc(CNC(=O)c2cccc(C(F)(F)F)c2)o1)NC1CCCC1 | x | x | 98.0 | -5.0 | 100.0 | x | x | x | x
CCOC(=O)C1CCN(C(=O)CSc2ccc(Br)cc2)CC1 | -0.1 | 0.3 | 101.0 | 3.0 | 98.0 | x | x | x | x
CCCCN1/C(=C/c2ccc3ccccc3[n+]2CC)Sc2ccccc21 | 20.2 | 121.3* | 93.0 | -10.0 | 59.0 | 72.7* | 8.2 | 256* | 337*
CCn1c(SCc2ccccc2Cl)nc2nc3c(cc2c1=O)CCCC3 | 21.2 | 92.5* | 100.0 | -2.0 | 106.0 | 17.9 | 16.2 | 15.3* | 6.21
COc1ccc2cc(C(=O)OC(C)C)sc(=O)c2c1OC | 2.0 | 86.6* | 109.0 | 1.0 | 98.0 | 0.6 | 60.1* | -1.89 | -3.84
Cc1ccc(CNC(=O)c2ccc(N3CCC4(CC3)CC(c3ccccc3)=NO4)c(N)c2)cc1 | x | x | 102.0 | 1.0 | 92.0 | x | x | x | x
CCC(Cc1ccccc1)n1c(=S)[nH]c2ccccc2c1=O (configuration not stated) | 31.5 | 99.7* | 136.0* | + | x | -9.8 | 2.6 | 22.6* | 57.4*
CCCCNc1c2c3c(cccc3n(C)c1=O)C(=O)c1ccccc1-2 | 65.7* | 141.6* | 74.0 | -21.0 | 41.0*[inhibitor] | 3.7 | 15.8 | 70.7* | 132* | MEKK2wt confirm=72.0;MEKK2mut-MEK5=-13.0;MEKK3 confirm=95.0
Cc1cc(C)c(C(=O)COC(=O)CCNS(=O)(=O)c2c(Cl)cccc2Cl)cc1C | 3.0 | 96.9* | 100.0 | -2.0 | 98.0 | 9.7 | 46.6 | -1.84 | -4.89
O=C(CN1CCCC1)NC12CC3CC(CC(C3)C1)C2 | -0.1 | -0.6 | 98.0 | -2.0 | 94.0 | x | x | x | x
COc1cccc(NC(=S)N2CCC(c3ccc(C)cc3)C2)c1 (configuration not stated) | x | x | 105.0 | 4.0 | 107.0 | x | x | x | x
O=c1cc(CO)oc(CN2CCCC2)c1O | 0.6 | 1.9 | x | x | x | x | x | x | x
COc1ccc2cc3cc(C(=O)Nc4ccccc4N4CCN(C)CC4)oc3nc2c1 | 47.1* | 52.5 | 113.0 | 21.0 | 173.0* | 25.0 | 18.2 | 11.3 | -1.39 | MEKK2wt confirm=158.0;MEKK2mut-MEK5=33.0;MEKK3 confirm=110.0
O=[N+]([O-])c1ccc(N2CCN(c3ccccc3F)CC2)c(S(=O)(=O)N2CCOCC2)c1 | x | x | 99.0 | -2.0 | 99.0 | 0.9 | 5.2 | -1.34 | 0.76
Cn1c(=O)c(NCCc2ccccc2)c2c3c(cccc31)C(=O)c1ccccc1-2 | 70.5* | 150.8* | 85.0 | -16.0 | 62.0*[inhibitor] | 10.2 | 33.5 | 55* | 143* | MEKK2wt confirm=85.0;MEKK2mut-MEK5=-9.0;MEKK3 confirm=100.0
c1ccc(OCc2nc(-c3ccncc3)no2)cc1 | 3.5 | 111.3* | 104.0 | -7.0 | 93.0 | 1.2 | 4.0 | -1.49 | -2.24
Cc1ccc(C(=O)O/N=C(\N)Cc2cccs2)c(Cl)c1 | x | x | 101.0 | 1.0 | 99.0 | x | x | x | x
O=C(Cc1ccccc1)Nc1cc(Cl)ccc1Sc1ccccc1 | 4.5 | 89.0* | 99.0 | -2.0 | 97.0 | 3.6 | 8.2 | -1.69 | 4.66
CCC(NC(=O)CCl)c1ccc(C)cc1 (configuration not stated) | 6.1 | 71.6 | 94.0 | -5.0 | 91.0 | 2.9 | -0.1 | -0.84 | 2.71
CN(C)c1ccc(/C=C/C(=O)c2cccc(Br)c2)cc1 | 25.6 | 42.3 | 93.0 | -1.0 | 63.0*[inhibitor] | 5.7 | 17.4 | 18.9* | 103* | MEKK2wt confirm=67.0;MEKK2mut-MEK5=-21.0;MEKK3 confirm=92.0
CCOc1ccc(N(CC(=O)NC2CCCCC2)C(=O)CCC(=O)Nc2nc(C)cs2)cc1 | x | x | 102.0 | 2.0 | 100.0 | x | x | x | x
CCOC(=O)c1cccc(NC(=O)c2cnc3ccccc3n2)c1 | 2.5 | 91.2* | 106.0 | 19.0 | 108.0 | 1.7 | 67.5* | -0.59 | -4.44
CC[n+]1c(/C=C/c2c[nH]c3ccccc23)ccc2cc(C)ccc21 | 22.5 | 84.0* | 87.0 | 119.0* | x | 2.3 | -59.1 | 194* | 61.9* | MEKK2wt confirm=163.0;MEKK2mut-MEK5=30.0;MEKK3 confirm=104.0
Cc1onc(-c2c(F)cccc2Cl)c1C(=O)OCC(=O)NC(N)=O | 0.3 | 4.5 | 104.0 | -12.0 | 97.0 | x | x | x | x
CCCCCCCCNC(=O)c1cccnc1SCC(=O)Nc1ccccc1OC | 5.0 | 92.5* | 99.0 | -3.0 | 101.0 | 24.4 | 40.4 | -1.69 | -0.54

Screening data as filed in PubChem.
